Rows were chosen to be rich in hits. Some 4.7% of all compounds tested hit in one or more screens of this group.
MT1-MMP act inh: blockers of MT1-MMP proenzyme processing, primary screen, HT1080 RFP-PRO-GFP cells, GFP/RFP fluorescence | GFP/RFP ratio fluorescence, overnight; percent of plate control window, DMSO zero | AID 651647, 2012 | actives 0.061% (n = 360,000) | GFP/RFP ratio change, % at 20 µM | Matrix metalloproteinase-14 (Homo sapiens), P50281;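 active means GFP/RFP ratio change of at least 30% with cell ATP level not reduced by more than half and red fluorescence within 50% of control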
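Material – HT1080 RFP-PRO-GFP cells · Control set – DMSO wells and RFP-L50D-GFP cells · Incubation – overnight cell settling, then overnight compound exposure, 37 °C, 5% CO2 · Compound dosing – single-point 20 µM compound, 1% DMSO · Read-out – GFP/RFP fluorescence ratio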
ADAM10 inh: human ADAM10 inhibitors, primary screen, biochemical, QFRET, HTS | Disintegrin and metalloproteinase domain-containing protein 10 (Homo sapiens), O14672 | recombinant ADAM10, EDANS/DABCYL FRET peptide cleavage, 3 h | inhibition, % at 7 µM | actives 0.62% (n = 370,000) | AID 720582, 2013;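 active means inhibition above a per-campaign cutoff equal to the mean of compounds falling between control-based bounds plus 3 SD, cut at about 20% in these data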;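 further: 0% = DMSO wells while the 100% control is not disclosed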
GRIN3A LBD mod: binders of NR3A ligand-binding domain, primary screen, biophysical, differential scanning fluorimetry, uHTS | NR3A LBD differential scanning fluorimetry, Tm shift; 0% = protein alone, 100% = glycine-bound protein | AID 1259313, 2017 | Glutamate receptor ionotropic, NMDA 3A (GRIN3A) ligand-binding domain | actives 2.5% (n = 340,000) | Tm shift relative to glycine control, % at 25 µM;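 active means melting temperature shift of at least 10% of the positive control shift, at one fixed dose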
ADAM17 inh: ADAM17 inhibitors, primary screen, biochemical, QFRET; Disintegrin and metalloproteinase domain-containing protein 17 (Homo sapiens), P78536; AID 720648, 2013; actives 0.83% (n = 370,000); recombinant ADAM17, EDANS/DABCYL FRET peptide cleavage; inhibition, % at 6.95 µM;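 active means inhibition above the mean of compounds lying between control limits plus 3 SD, set per campaign, cut at about 8.5% in these data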;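 further: 0% = DMSO-only wells as the low control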
Target sequence (P78536 215-824 limits assumed): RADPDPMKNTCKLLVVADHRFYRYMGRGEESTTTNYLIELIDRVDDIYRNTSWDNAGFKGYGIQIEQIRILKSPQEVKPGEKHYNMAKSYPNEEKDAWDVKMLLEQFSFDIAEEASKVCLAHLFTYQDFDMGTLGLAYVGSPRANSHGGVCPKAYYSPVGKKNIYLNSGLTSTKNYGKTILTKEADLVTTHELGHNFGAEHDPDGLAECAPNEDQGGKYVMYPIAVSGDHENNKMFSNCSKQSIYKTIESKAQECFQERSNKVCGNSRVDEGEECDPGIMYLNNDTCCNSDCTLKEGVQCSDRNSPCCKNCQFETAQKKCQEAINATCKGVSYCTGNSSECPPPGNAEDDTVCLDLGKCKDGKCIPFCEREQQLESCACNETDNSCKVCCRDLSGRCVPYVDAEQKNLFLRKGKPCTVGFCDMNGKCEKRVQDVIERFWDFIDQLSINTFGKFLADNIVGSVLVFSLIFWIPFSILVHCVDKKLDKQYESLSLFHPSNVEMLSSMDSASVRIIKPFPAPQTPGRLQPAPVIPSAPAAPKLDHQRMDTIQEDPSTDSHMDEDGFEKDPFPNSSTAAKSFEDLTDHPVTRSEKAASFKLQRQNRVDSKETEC
SKN-1 block: suppressors of acrylamide-induced Pgst-4::GFP reporter in worms, primary screen, SKN-1 inhibitor project, whole organism, uHTS, GFP/RFP fluorescence ratio, strain VP596. inhibition, % at 21.8 µM. actives 0.49% (n = 360,000). C. elegans VP596 Pgst-4::GFP/RFP ratio, 24 h;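 active means interference check ratio from 0.5 to 1.5 plus GFP to RFP signal ratio inhibition reaching or exceeding a fixed threshold, cut at about 30% in these data, passing the limit was not always enough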
MPTP block: mitochondrial permeability transition pore inhibitors, primary screen, biochemical, isolated mouse mitochondria, absorbance; Ca2+ swelling absorbance, 30 min; inhibition, % at 10 µM; actives 1.4% (n = 360,000); AID 602449, 2012;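 active means inhibition of 50% or more, scaled per plate between neutral and stimulator controls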;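 further: 0% = DMSO wells given calcium and 100% = 1 mM EGTA wells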
Starred values were filed as active, the others as inactive; i = inactive; / = not tested or not shown.

SMILES | MT1-MMP act inh | ADAM10 inh | GRIN3A LBD mod | ADAM17 inh | SKN-1 block | MPTP block
Cc1nc(C#N)c(N/N=C/c2cccc(Cl)c2)o1 | 0 | -9 | -11 | -1 | 10 | 2
CCCc1c(C)nn(C(=O)/C(C#N)=N/Nc2ccccc2[N+](=O)[O-])c1C | 0 | 2 | 15* | 6 | -14 | 1
COc1ccc(-c2csc(NC(=S)NC(=O)c3cccs3)n2)cc1OC | 2 | 2 | 10* | 5 | -3 | 4
CCOC(=O)c1c(C)[nH]c(C(=O)NNC(=O)c2ccc(C(C)(C)C)cc2)c1C | 3 | 7 | 2 | 8 | 16 | 2
Cc1ccc(Cl)cc1NC(=O)COC(=O)Cn1cnc2c1c(=O)n(C)c(=O)n2C | 6 | -2 | 0 | -3 | 4 | 0
Cc1cccc(NC(=O)CSc2nnc(-c3ccccc3)n2N)c1C | 2 | 0 | -1 | -2 | -5 | 4
CCOC(=O)CCC(=O)c1c(C)oc2ccc(OC)cc12 | -1 | 0 | -1 | 9.9* | 17 | 0
Cc1ccc(CNC(=O)c2ccc(N(C)C)cc2)cc1 | 0 | 1 | -1 | -1 | -4 | -1
COC(=O)c1cccc(Cn2ccc3ccc(-c4ccc5ccn(C(=O)C6CCC6)c5c4)cc32)c1 | / | -68 | / | -13 | / | /
COc1cc(/C=C/c2ccc3c(Br)cc(Br)c(O)c3n2)ccc1O | -31 | 11 | 16* | 4 | 22 | 6
CC(=O)Nc1ccc(NC(=O)Nc2cccc(Cl)c2)cc1 | 2 | 0 | 34* | -1 | 2 | 0
CC(C)c1nnc(NC(=O)CCC(=O)NC2CCCc3ccccc32)s1 (centres undefined) | 3 | 1 | 11* | -4 | 5 | 2
O=C(NNC(=S)NCc1ccccc1)c1ccccc1OC(F)F | -1 | 6 | -1 | 4 | 4 | 2
CC(Cc1cccs1)NC(=O)c1cccs1 (centres undefined) | -1 | -4 | -1 | -2 | 2 | 1
N#CCCN(Cc1cccnc1)S(=O)(=O)c1ccc(S(=O)(=O)NC2CCCCC2)cc1 | -4 | 3 | 14* | -4 | 1 | 1
C=C(C)COc1ccc(-c2[nH]ncc2-c2ccc(Br)cc2)c(O)c1 | -1 | 17 | 30* | 4 | 2 | 10
Nc1ccc(-c2cc(-c3ccc(N)cc3)nc(-c3ccccc3)n2)cc1 | -3 | i | 25* | -226 | 6 | 1
CC(=O)Nc1sc(/C(C#N)=C\c2cccc(Cl)c2)nc1-c1ccc(C)cc1 | -2 | -17 | -5 | 1 | 35* | 36
O=C(CSc1c2c(nc3cc(Cl)ccc13)CCCC2)NCCN1CCOCC1 | 3 | 2 | -3 | 2 | -3 | 0
CCOc1ccc(C(=O)Nc2ccc(Cl)cn2)cc1Cl | 0 | 13 | 25* | 1 | 18 | 1
C[C@H](NC(=O)c1cc2cc(Cl)ccc2n1C)C(=O)N1CCC(C(=O)O)CC1 | -1 | -2 | -1 | -8 | 10 | 0
CCCNC(=O)c1oc2ccc3c(c2c1C)C(=O)CC(C)(C)O3 | 1 | -433 | 633* | -118 | -13 | 1
CCOC(=O)Nc1ccc2nc(N3CCCCCC3)sc2c1 | 1 | -6 | 21* | 3 | 24 | 0
CC(=O)Nc1ccc(S(=O)(=O)Nc2nc3ccccc3nc2N2CCc3ccccc3C2)cc1 | 3 | -170 | 16* | -53 | 18 | 1
CC(=O)c1c(C(C)=O)c(C)n(-c2nc(-c3cccs3)c(C)s2)c1C | 4 | 7 | 12* | -2 | 12 | -1
SMILES | MT1-MMP act inh | ADAM10 inh | GRIN3A LBD mod | ADAM17 inh | SKN-1 block | MPTP block
O=C(Nc1ccc2c(c1)OCO2)N1CCOCC1 | 1 | -13 | 1 | -4 | -8 | 1
C[C@H](CO)N1C[C@H](C)[C@H](CN(C)Cc2ccccc2)Oc2c(NC(=O)Nc3ccc(F)cc3)cccc2C1=O | 2 | 12 | -1 | 3 | 1 | 1
CC12CN3CC(C)(CN(C1)C3c1cc(Br)ccc1O)C2=O (centres undefined) | -2 | 5 | 3 | 4 | -4 | -1
Clc1ccc(-c2cn3ccccc3n2)cc1 | 3 | -106 | 2 | -38 | 16 | 0
COc1ccccc1NS(=O)(=O)c1cc([N+](=O)[O-])ccc1N/N=C/c1c(C)[nH]c2ccccc12 | -141 | 6 | 29* | -2 | 16 | 0
O=C(NC1CCCC1)C1c2ccccc2OCC(=O)N1Cc1ccc2c(c1)OCO2 (centres undefined) | 1 | -19 | / | -5 | 8 | 1
Cc1[nH]n(-c2ccccc2)c(=O)c1/C=N/c1ccccn1 | 2 | -3 | -1 | -2 | 51* | 1
Cc1ccc(C)n1CCN1CCN(S(=O)(=O)c2ccc(F)cc2F)CC1 | -3 | -2 | -2 | 0 | 0 | 2
Cc1ccc(C2=NS(=O)(=O)N(C)C(C(=O)N(C)C3CCCCC3)=C2)cc1 | 3 | -35 | 3 | -2 | 10 | -1
CN(C(=O)COC(=O)COc1ccc2c(c1)CCC2)c1c(N)n(Cc2ccccc2)c(=O)[nH]c1=O | 2 | -11 | 18* | 0 | -4 | -1
COc1ccc(/C=N/NS(=O)(=O)c2ccc(F)cc2)cc1COc1cc(F)ccc1[N+](=O)[O-] | -3 | -2 | 11* | 3 | 1 | 4
O=C(CSc1ncnc2sc3c(c12)CCC3)NCC1CCCO1 (centres undefined) | -2 | -16 | 5 | -6 | -6 | 0
CC(C)(C)N=C(NS(=O)(=O)c1cccs1)c1ccccc1 | 0 | 1 | 3 | -1 | 12 | 1
Cc1cc(C)cc(C(=O)Nc2ccc(NC(=O)c3cccs3)cc2)c1 | 5 | -13 | 27* | -1 | 10 | 0
O=C(O)c1ccc(NC(=S)NC2CCCCC2)cc1 | 1 | 7 | -3 | 4 | 2 | 0
CCN(CC)C(=O)c1sc(NC(=S)N2CCN(C(=O)C3CCCO3)CC2)c(C(=O)OC)c1C (centres undefined) | -1 | -7 | -1 | -1 | 4 | 1
CCCCN(C(=O)CSc1nnc(-c2ccccc2OC)n1C)c1c(N)n(Cc2ccccc2)c(=O)[nH]c1=O | -1 | 4 | 0 | 0 | -7 | 0
Cc1cc2ccccn2c1C(=O)Nc1cccc(Cl)c1 | -11 | -123 | -9 | -43 | 62* | 2

Assay outcomes from PubChem BioAssay.
